{"data": "Published values pooled from the literature", "target": "Dual specificity mitogen-activated protein kinase kinase 7 (MAP2K7, Homo sapiens, UniProt O14733)", "Residues used in one study (O14733 1-419)": "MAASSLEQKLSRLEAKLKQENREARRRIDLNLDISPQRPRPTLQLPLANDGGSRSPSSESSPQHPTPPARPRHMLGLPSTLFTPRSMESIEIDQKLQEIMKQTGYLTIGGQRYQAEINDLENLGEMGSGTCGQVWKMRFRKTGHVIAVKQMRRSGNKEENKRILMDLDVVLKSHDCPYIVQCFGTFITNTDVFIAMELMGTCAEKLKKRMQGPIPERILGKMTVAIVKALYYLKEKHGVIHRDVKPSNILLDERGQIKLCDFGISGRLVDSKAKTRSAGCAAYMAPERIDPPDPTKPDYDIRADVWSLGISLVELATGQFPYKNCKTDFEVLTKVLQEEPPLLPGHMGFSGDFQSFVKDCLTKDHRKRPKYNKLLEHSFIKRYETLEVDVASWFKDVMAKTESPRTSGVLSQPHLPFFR", "note": "Protocols differ between the studies behind these lines."}
{"Compound": "CCN(CC)CCNC(=O)c1c(C)[nH]c(/C=C2\\C(=O)Nc3ccc(F)cc32)c1C", "assay": "enzyme activity, inhibitor", "setting": "10 µM", "measurement": "inhibition", "result": "31%"}
{"Compound": "CC(C)(C)c1nc2c(s1)c1nc(N)ncc1c1ccc(NS(=O)(=O)c3c(F)cccc3F)c(F)c12", "assay": "enzyme activity, inhibitor, radiometric", "setting": "1 µM", "measurement": "remaining activity", "result": "83%"}
{"Compound": "Cc1sc(C(=O)NC2COC2)cc1-n1cc(NC(=O)Nc2c(F)cccc2Cl)cn1", "assay": "enzyme activity, inhibitor", "setting": "10 µM", "measurement": "remaining activity", "result": "120%"}
{"Compound": "N[C@@H]1CCN(c2nccc(-c3cnn4ncccc34)n2)C1", "assay": "binding", "setting": "1 µM", "measurement": "remaining binding", "result": "100%"}
{"Compound": "Cc1ccc(C(=O)Nc2ccc(CN3CCN(C)CC3)c(C(F)(F)F)c2)cc1C#Cc1cnc2cccnn12", "assay": "enzyme activity, inhibitor", "setting": "23.5 nM", "measurement": "remaining activity", "result": "75%"}
{"Compound": "CC(C)(C)c1nc(-c2cccc(NS(=O)(=O)c3c(F)cccc3F)c2F)c(-c2ccnc(N)n2)s1", "assay": "enzyme activity, inhibitor, radiometric", "setting": "1 µM", "measurement": "remaining activity", "result": "78%"}
{"Compound": "CNC(=O)c1cc(Oc2ccc(NC(=O)Nc3ccc(Cl)c(C(F)(F)F)c3)cc2)ccn1", "assay": "enzyme activity, inhibitor", "setting": "10 µM", "measurement": "inhibition", "result": "40%"}
{"Compound": "Cc1cc(NC(=O)c2cccc(S(F)(F)(F)(F)F)c2)cc(-n2ccn3nc(-c4cccnc4)cc23)c1", "assay": "cell-free assay, competition with immobilised ligand", "setting": "1 µM", "measurement": "remaining binding", "result": "89.7%"}
{"Compound": "Nc1ncnc2occ(-c3ccc(NC(=O)Nc4cc(C(F)(F)F)ccc4F)cc3)c12", "assay": "cell-free assay, inhibitor", "setting": "20 µM", "measurement": "remaining signal", "result": "2.9%"}
{"Compound": "O=C(Nc1cnn(-c2csc(C(=O)NC3COC3)c2)c1)Nc1c(F)cccc1Cl", "assay": "enzyme activity, inhibitor", "setting": "5 µM", "measurement": "remaining activity", "result": "135%"}
{"Compound": "F[C@@H]1CCN(c2nccc(-c3cnn4ncccc34)n2)C1", "assay": "binding", "setting": "1 µM", "measurement": "remaining binding", "result": "100%"}
{"Compound": "C[C@H](NC(=O)c1cnc2n1[C@](C)(Cc1ccc(C#N)cc1)C(=O)N2c1cc(Cl)c(F)c(Cl)c1)C(=O)NC1(c2ccccn2)CC1", "assay": "cell-free assay, competition with immobilised ligand", "setting": "1 µM", "measurement": "remaining binding", "result": "100%"}
